Measured values from ChEMBL document CHEMBL1134783, “N-Arylsulfonylindole derivatives as serotonin 5-HT(6) receptor ligands” (J Med Chem, 2001).

Key:
[1] = target: 5-hydroxytryptamine receptor 6 (Homo sapiens, UniProt P50406); experiment: Binding affinity as displacement of [3H]5-HT binding to 5-hydroxytryptamine 6 receptor in HeLa cells.; assay type: cell-based
How it was run: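 Human 5-HT6 stably expressed in HeLa cells; washed membranes in 50 mM Tris, 0.03% ascorbic acid, pH 7.6. Nonspecific binding defined with 10 µM 5-HT. Filtration and scintillation counting; one-site fit gave IC50, converted to Ki by Cheng-Prusoff. Geometric mean of ≥3 experiments, each in duplicate.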

[2] = target: T1, 5-hydroxytryptamine receptor 1A (Homo sapiens, UniProt P08908); experiment: Binding affinity against 5-hydroxytryptamine 1A receptor in HeLa cells was determined using [3H]5-HT; assay type: cell-based
T1 sequence (P08908 whole entry): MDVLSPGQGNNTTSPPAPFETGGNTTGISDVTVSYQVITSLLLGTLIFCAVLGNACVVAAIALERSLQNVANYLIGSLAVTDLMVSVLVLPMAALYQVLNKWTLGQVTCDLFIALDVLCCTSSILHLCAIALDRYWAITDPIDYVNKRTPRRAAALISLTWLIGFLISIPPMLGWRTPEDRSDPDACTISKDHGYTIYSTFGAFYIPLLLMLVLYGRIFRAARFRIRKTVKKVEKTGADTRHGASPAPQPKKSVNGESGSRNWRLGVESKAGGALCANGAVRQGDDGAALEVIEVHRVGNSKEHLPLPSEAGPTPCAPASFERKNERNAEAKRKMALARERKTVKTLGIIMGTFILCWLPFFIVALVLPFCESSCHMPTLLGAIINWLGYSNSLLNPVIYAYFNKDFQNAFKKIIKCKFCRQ

[3] = target: 5-hydroxytryptamine receptor 1B (Homo sapiens, UniProt P28222); experiment: Binding affinity against 5-hydroxytryptamine 1B receptor in CHO cells using [3H]5-HT as radioligand; assay type: cell-based
[4] = target: T2, 5-hydroxytryptamine receptor 1F (Homo sapiens, UniProt P30939); experiment: Binding affinity against 5-hydroxytryptamine 1F receptor in CHO cells using [3H]5-HT radioligand; assay type: cell-based
T2 sequence (P30939 whole entry): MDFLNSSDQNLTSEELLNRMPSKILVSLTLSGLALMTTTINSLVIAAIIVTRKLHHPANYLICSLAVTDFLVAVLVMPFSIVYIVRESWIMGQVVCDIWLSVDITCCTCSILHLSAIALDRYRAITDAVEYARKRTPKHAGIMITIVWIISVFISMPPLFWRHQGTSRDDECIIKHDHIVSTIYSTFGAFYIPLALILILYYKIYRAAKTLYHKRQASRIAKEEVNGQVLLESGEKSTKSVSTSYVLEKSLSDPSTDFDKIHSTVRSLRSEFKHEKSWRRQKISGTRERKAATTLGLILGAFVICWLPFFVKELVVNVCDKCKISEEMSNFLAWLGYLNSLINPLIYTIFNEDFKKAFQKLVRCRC

[5] = target: 5-hydroxytryptamine receptor 1D (Homo sapiens, UniProt P28221); experiment: Binding affinity against 5-hydroxytryptamine 1D receptor in CHO cells using [3H]5-HT as radioligand; assay type: cell-based
[6] = target: 5-hydroxytryptamine receptor 2A (Rattus norvegicus, UniProt P14842); experiment: Binding affinity for 5-hydroxytryptamine 2 receptor of rat cortical membrane using [3H]DOB radioligand
[7] = target: 5-hydroxytryptamine receptor 5A (Rattus norvegicus, UniProt P35364); experiment: Binding affinity against 5-hydroxytryptamine 5A receptor in HEK 293 cells was determined using [3H]LSD as radioligand; assay type: cell-based, HEK293
[8] = target: 5-hydroxytryptamine receptor 7 (Homo sapiens, UniProt P34969); experiment: Binding affinity for 5-hydroxytryptamine 7 receptor human cloned receptors in CHO cells using [3H]5-HT; assay type: cell-based
D(2) dopamine receptor = D(2) dopamine receptor (Homo sapiens, UniProt P14416); experiment: Binding affinity against dopamine receptor D2 using [3H]spiperone radioligand in CHO cells; assay type: cell-based
D(4) dopamine receptor = target: T3, D(4) dopamine receptor (Homo sapiens, UniProt P21917); experiment: Binding affinity against dopamine receptor D4 cloned in HEK 293 cells using [3H]spiperone radioligand; assay type: cell-based, HEK293
T3 sequence (P21917 whole entry): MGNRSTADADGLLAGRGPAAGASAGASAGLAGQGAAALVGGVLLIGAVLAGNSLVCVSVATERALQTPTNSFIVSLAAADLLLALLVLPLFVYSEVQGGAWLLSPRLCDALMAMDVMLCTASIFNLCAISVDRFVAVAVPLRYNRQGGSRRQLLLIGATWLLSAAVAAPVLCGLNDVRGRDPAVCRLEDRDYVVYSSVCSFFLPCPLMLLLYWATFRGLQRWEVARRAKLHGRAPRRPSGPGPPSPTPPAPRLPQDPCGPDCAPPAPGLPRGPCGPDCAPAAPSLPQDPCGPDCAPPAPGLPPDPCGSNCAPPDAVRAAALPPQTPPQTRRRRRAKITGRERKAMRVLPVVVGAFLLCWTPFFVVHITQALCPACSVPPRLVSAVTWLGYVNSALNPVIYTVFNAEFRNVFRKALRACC

D(3) dopamine receptor = D(3) dopamine receptor (Homo sapiens, UniProt P35462); experiment: Binding affinity against dopamine receptor D3 in HEK 293 cells using [3H]spiperone radioligand; assay type: cell-based, HEK293
D(3) dopamine receptor, sequence (P35462 whole entry): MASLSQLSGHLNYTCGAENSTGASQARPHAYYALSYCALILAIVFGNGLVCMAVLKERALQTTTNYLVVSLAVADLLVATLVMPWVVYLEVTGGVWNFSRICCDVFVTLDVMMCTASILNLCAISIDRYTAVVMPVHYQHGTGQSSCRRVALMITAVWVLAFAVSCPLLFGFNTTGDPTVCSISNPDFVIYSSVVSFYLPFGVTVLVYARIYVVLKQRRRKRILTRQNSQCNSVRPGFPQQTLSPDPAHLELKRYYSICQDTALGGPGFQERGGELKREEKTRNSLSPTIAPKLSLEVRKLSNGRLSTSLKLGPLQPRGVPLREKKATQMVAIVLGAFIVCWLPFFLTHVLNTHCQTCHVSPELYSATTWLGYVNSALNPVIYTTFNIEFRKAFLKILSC

5-hydroxytryptamine receptor 1D, sequence (P28221 whole entry): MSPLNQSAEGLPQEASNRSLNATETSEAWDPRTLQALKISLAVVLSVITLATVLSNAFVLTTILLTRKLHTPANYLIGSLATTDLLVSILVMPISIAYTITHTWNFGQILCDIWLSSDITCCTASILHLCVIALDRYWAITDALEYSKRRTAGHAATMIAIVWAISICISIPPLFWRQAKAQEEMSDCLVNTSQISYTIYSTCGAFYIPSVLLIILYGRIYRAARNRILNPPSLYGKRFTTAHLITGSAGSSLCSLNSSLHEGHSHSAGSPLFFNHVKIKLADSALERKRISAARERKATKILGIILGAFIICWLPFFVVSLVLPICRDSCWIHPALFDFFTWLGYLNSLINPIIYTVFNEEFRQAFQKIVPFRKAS
5-hydroxytryptamine receptor 2A, sequence (P14842 whole entry): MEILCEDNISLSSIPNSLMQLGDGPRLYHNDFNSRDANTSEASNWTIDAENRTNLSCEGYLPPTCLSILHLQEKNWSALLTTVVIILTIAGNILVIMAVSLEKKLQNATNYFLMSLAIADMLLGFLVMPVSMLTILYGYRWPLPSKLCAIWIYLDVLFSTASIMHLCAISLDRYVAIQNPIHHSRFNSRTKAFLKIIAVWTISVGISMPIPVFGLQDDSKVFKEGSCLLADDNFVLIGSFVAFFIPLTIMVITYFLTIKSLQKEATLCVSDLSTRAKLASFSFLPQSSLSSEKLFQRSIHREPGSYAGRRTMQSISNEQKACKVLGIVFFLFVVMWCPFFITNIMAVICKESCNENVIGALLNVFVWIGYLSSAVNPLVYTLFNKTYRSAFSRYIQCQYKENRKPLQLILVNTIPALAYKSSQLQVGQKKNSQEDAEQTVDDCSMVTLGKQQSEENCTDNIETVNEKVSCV
5-hydroxytryptamine receptor 1B, sequence (P28222 whole entry): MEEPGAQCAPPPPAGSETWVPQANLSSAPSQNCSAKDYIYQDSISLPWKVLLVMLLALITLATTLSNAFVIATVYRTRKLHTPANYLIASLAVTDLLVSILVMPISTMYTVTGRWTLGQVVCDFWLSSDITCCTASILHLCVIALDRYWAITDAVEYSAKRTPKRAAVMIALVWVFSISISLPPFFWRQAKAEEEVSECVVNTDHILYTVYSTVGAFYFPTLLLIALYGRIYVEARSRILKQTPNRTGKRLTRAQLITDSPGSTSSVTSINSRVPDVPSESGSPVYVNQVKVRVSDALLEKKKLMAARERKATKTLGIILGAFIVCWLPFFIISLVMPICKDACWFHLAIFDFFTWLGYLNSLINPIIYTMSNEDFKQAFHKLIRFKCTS
D(2) dopamine receptor, sequence (P14416 whole entry): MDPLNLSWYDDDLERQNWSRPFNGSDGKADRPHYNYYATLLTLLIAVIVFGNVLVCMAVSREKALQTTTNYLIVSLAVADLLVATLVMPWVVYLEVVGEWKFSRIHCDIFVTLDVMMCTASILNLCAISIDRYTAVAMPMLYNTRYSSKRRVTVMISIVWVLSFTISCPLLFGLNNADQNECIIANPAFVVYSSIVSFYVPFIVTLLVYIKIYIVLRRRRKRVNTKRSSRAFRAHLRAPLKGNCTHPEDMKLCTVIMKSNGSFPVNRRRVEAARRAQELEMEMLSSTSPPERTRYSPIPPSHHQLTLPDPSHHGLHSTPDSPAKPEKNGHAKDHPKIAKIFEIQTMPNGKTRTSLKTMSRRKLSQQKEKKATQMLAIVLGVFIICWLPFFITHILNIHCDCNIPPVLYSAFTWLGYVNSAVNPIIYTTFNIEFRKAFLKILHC
5-hydroxytryptamine receptor 7, sequence (P34969 whole entry): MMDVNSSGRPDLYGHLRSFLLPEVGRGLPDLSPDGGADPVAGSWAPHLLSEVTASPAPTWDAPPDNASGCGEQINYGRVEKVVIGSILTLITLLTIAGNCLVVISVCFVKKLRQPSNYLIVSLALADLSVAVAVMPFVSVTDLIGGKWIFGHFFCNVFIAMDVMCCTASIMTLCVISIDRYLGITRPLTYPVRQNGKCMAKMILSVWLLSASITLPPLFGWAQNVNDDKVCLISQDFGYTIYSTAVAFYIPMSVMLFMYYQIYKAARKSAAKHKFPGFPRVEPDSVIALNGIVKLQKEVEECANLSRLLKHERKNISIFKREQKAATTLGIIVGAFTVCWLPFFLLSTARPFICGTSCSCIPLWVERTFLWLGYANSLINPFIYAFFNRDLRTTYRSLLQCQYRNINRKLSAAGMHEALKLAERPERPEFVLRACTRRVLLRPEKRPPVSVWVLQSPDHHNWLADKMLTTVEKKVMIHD
5-hydroxytryptamine receptor 5A, sequence (P35364 whole entry): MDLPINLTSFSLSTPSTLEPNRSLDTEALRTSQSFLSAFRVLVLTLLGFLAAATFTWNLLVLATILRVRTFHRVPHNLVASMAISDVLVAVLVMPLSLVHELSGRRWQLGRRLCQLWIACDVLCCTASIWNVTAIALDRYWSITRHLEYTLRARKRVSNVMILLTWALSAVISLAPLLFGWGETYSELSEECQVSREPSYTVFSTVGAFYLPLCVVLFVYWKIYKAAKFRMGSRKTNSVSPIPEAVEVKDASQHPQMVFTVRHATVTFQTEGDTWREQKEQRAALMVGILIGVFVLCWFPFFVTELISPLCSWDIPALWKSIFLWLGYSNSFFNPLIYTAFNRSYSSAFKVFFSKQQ
5-hydroxytryptamine receptor 6, sequence (P50406 whole entry): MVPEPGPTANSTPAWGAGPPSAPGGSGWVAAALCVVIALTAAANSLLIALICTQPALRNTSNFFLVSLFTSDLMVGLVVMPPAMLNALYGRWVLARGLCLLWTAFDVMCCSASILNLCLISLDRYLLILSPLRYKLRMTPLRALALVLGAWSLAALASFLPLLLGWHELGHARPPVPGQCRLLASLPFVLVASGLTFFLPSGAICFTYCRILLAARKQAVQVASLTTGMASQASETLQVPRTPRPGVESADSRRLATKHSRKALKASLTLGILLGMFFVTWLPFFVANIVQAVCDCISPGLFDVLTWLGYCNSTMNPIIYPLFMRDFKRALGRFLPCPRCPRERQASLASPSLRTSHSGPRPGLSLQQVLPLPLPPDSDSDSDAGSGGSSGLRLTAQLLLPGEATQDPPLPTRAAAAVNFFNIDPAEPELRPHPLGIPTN

## CN(C)CCc1cn(S(=O)(=O)c2ccccc2)c2ccc(C#N)cc12
[1]
  Ki: 33 nM

## COc1ccc2c(c1)C(CCN(C)C)CN2S(=O)(=O)c1ccccc1 (stereo not given)
[1]
  Ki: 63 nM

## CN(C)CCc1cn(S(=O)(=O)c2ccccc2)c2ccc(OCc3ccccc3)cc12
[1]
  Ki: 320 nM

## COc1ccc2c(c1)c(CCN(C)C)cn2S(=O)(=O)c1ccc2ccccc2c1
[1]
  Ki: 9.8 nM

## CN(C)CCc1cn(S(=O)(=O)c2ccccc2)c2ccccc12
[2]
  Ki: 520 nM
[3]
  Ki: 2300 nM
[4]
  Ki: 770 nM
[5]
  Ki: 510 nM
[6]
  Ki: 84 nM
[7]
  Ki: 4000 nM
[1]
  Ki: 2.9 nM
[8]
  Ki: 3700 nM
D(2) dopamine receptor
  Ki: 62 nM
D(4) dopamine receptor
  Ki: > 3200 nM
D(3) dopamine receptor
  Ki: 23 nM

## COc1ccc2c(c1)c(CCN1CCOCC1)cn2S(=O)(=O)c1ccccc1
[1]
  Ki: 1700 nM

## CN(C)CCc1cccc2c1cc(C(=O)c1ccccc1)n2S(=O)(=O)c1ccccc1
[2]
  Ki: 480 nM
[3]
  Ki: 190 nM
[4]
  Ki: 570 nM
[5]
  Ki: 98 nM
[6]
  Ki: 6.6 nM
[7]
  Ki: 1600 nM
[1]
  Ki: 3 nM
[8]
  Ki: 1300 nM
D(2) dopamine receptor
  Ki: 750 nM
D(4) dopamine receptor
  Ki: > 3200 nM
D(3) dopamine receptor
  Ki: 66 nM

## COc1ccc2[nH]c(C)c(CCN(C)C)c2c1
[1]
  Ki: 89 nM

## COc1cccc(Cc2noc(-c3[nH]c4ccccc4c3CCN(C)C)n2)c1
[1]
  Ki: 1.3 nM

## COc1ccc2c(c1)c(CCN(C)C)c(C)n2S(=O)(=O)c1ccccc1
[1]
  Ki: 12 nM

## CN(C)CCc1cn(C(=O)OC(C)(C)C)c2ccc(O)cc12
[1]
  Ki: 370 nM

## CO[C@H]1c2cccc3c2c(cn3S(=O)(=O)c2ccc(C)cc2)C[C@@H]1N(C)C
[1]
  Ki: 130 nM

## COc1ccc2c(c1)c(CCN(C)C)cn2S(=O)(=O)c1ccc(Cl)cc1
[1]
  Ki: 17 nM

## CN(C)CCc1cccc2c1ccn2S(=O)(=O)c1ccccc1
[2]
  Ki: 170 nM
[3]
  Ki: 11 nM
[4]
  Ki: 3.9 nM
[5]
  Ki: 9.3 nM
[6]
  Ki: 18 nM
[7]
  Ki: 3400 nM
[1]
  Ki: 1.5 nM
[8]
  Ki: 460 nM
D(2) dopamine receptor
  Ki: 1600 nM
D(4) dopamine receptor
  Ki: > 3200 nM
D(3) dopamine receptor
  Ki: 300 nM

## CN(C)CCc1cn(S(C)(=O)=O)c2ccccc12
[1]
  Ki: 620 nM
